Data as given in article PMC3987869 (Journal of medicinal chemistry, 2013).
Entries after “also recorded” stand apart in the source; their conditions may differ. Read-outs that look alike come from different tables or passages of the source. Each block holds one compound with its values, some of them ahead of it.

What was measured:
[1] = system: mouse brain membrane SH enzymes; type: biochemical; conditions: FP-Rh; for Off-targets (10 μM): 10 μM compound; for Off-targets (1 μM): 1 μM compound
Summary of the method: (§1)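 Mouse brain membrane fraction was prepared by Dounce homogenisation in PBS pH 7.5, a 1,400 × g spin, then a 100,000 × g pellet (45 min). Membranes at 1 mg/mL were preincubated with test compound for 30 min at 37 °C, then labelled with FP-rhodamine (1 μM final, 30 min, 37 °C). Samples were quenched in SDS-PAGE loading buffer, run on 10% SDS-PAGE and scanned for in-gel fluorescence.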

ABHD6 [2] = molecular target: T1, ABHD6 (Mus musculus, UniProt Q8R2Y0); conditions: negligible cross-reactivity with FAAH; cited from earlier work
T1 sequence (Q8R2Y0 1-336): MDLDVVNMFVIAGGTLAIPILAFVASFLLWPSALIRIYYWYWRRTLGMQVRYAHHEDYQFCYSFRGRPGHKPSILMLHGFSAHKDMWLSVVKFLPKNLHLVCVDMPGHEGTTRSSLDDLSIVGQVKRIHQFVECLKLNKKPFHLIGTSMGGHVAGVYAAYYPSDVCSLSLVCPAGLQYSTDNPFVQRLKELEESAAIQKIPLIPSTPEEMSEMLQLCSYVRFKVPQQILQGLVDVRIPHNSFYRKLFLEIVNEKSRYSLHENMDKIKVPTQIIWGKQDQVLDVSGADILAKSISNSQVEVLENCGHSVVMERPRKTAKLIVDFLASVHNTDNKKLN

[3] = molecular target: T2, mouse brain membrane SH enzymes (Mus musculus, UniProt O08914); type: biochemical; conditions: competitive ABPP, FP-Rh
T2 sequence (O08914 1-579): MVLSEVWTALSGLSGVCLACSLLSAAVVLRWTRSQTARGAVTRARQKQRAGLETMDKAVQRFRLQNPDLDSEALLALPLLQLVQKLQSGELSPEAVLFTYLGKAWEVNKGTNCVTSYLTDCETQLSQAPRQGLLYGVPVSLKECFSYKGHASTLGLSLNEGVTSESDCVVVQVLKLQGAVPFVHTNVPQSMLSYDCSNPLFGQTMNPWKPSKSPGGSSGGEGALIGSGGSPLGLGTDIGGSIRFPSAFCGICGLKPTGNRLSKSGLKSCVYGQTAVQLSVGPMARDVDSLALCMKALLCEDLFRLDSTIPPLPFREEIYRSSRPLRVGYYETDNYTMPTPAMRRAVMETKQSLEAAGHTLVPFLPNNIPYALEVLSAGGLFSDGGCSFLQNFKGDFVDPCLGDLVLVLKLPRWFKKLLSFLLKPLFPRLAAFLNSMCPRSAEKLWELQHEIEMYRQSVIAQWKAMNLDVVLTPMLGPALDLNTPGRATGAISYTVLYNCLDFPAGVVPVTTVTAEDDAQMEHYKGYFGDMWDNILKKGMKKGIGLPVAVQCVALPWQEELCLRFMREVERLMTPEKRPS
Summary of the method: as §1

[4] = molecular target: T3, Neuro2A membrane proteome (Mus musculus, UniProt Q8R2Y0); assay: click chemistry-ABPP of Neuro2A cells treated in situ with compound 2; type: cell-based; conditions: Neuro2A cells 1 hr, click with azide-Rh
T3 sequence (Q8R2Y0 1-336): T1 sequence (Q8R2Y0 1-336)

[5] = system: Neuro2A membrane proteome; assay: as above; type: cell-based, mouse; conditions: Neuro2A cells 1 hr, click with azide-Rh
endogenous ABHD6 = molecular target: T4, endogenous ABHD6 (Mus musculus, UniProt Q8R2Y0); assay: gel-based competitive ABPP; type: biochemical; conditions: versus compound 1
T4 sequence (Q8R2Y0 1-336): T1 sequence (Q8R2Y0 1-336)

ABHD6 [6] = molecular target: T1, ABHD6; assay: in situ ABHD6 inhibition in Neuro2A cells, gel-based competitive ABPP; type: cell-based; conditions: for potency and selectivity in cells: abstract statement; for fold more potent in situ compared to compound 1: versus compound 1
[7] = system: other SHs detected in Neuro2A cells; assay: ABPP-SILAC of Neuro2A cells treated in situ: other serine hydrolases; type: cell-based, mouse; conditions: 3 nM, 4 hr
Summary of the method: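 Neuro2A cells were grown 10 passages in light or heavy (13C/15N Arg and Lys) SILAC DMEM with 10% dialyzed FCS and 2 mM L-glutamine. Heavy cells received test compound and light cells DMSO (4 hr, 37 °C). Soluble and membrane proteomes (2.0 mg/mL) were labeled with 10 μM FP-biotin (2 hr, 25 °C), mixed 1:1, avidin-enriched, trypsin-digested on bead (12 hr, 37 °C) and analysed by LC-MS/MS. Heavy/light ratios were taken from ≥3 unique peptides per enzyme.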

ABHD6 [8] = molecular target: T1, ABHD6; assay: in vivo ABHD6 inhibition in mouse liver, gel-based competitive ABPP; conditions: 4 hr; for liver ABHD6 inhibition at 1 mg kg^-1: i.p., 1 mg kg^-1, HT-01 gels
ABHD6 [9] = molecular target: T1, ABHD6; assay: in vivo ABHD6 inhibition in mouse brain, gel-based competitive ABPP; conditions: for brain ABHD6 inhibition: 1 mg kg^-1 (20: all doses tested, 0.1-1 mg kg^-1)
[10] = molecular target: T5, other brain and liver SHs (CES1, FAAH) (Mus musculus, UniProt O08914); type: in vivo; conditions: for lowest oral dose with cross-reactivity with FAAH in the brain: oral gavage
T5 sequence (O08914 1-579): T2 sequence (O08914 1-579)
Summary of the method: (§2)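 Mice were dosed i.p. in 18:1:1 saline/ethanol/PEG40 (10 μL g-1) or by oral gavage in PEG300 (4 μL g-1). After 4 hr they were anaesthetised with isoflurane and killed by cervical dislocation. Brain and liver were Dounce-homogenised in PBS pH 7.5, and membrane fractions (100,000 × g pellet) were labelled with FP-rhodamine or HT-01 (1 μM, 30 min, 37 °C). Readout was SDS-PAGE with in-gel fluorescence.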

[11] = system: other brain and liver SHs (CES1, FAAH); type: in vivo; conditions: mouse, i.p., 4 hr, FP-Rh gels
Summary of the method: as §2

[12] = Table 1, mouse brain membrane proteome

SMILES: COc1ccc(-c2ccc(-c3cn(C(=O)N4CCCCC4c4ccccc4)nn3)cc2)cc1 (centres unmarked) [Compound 1]
Off-targets (10 μM) [1, 12]: FAAH
concentration that completely inactivates ABHD6 in living cells (ABHD6 [2]): 25 nM

SMILES: COc1ccccc1-c1ccc(-c2cn(C(=O)N3CCCCC3c3ccccc3)nn2)cc1 (centres unmarked) [Compound 6]
Off-targets (10 μM) [1, 12]: FAAH, MGLL

SMILES: O=C(N1CCCCC1c1ccccc1)n1cc(-c2ccc(-c3ccccc3CO)cc2)nn1 (centres unmarked) [Compound 8]
Off-targets (1 μM) ([1]; mouse brain SHs): none
Off-targets (10 μM) ([1]; Table 2, mouse brain SHs): FAAH, LYPLA1, LYPLA2

SMILES: COc1ccccc1-c1ccc(-c2cn(C(=O)N3CCCCC3Cc3ccccc3)nn2)cc1 (centres unmarked) [Compound 3]
Off-targets (10 μM) [1, 12]: MGLL

SMILES: NC(=O)c1ccc(-c2ccc(-c3cn(C(=O)N4CCCCC4c4ccccc4)nn3)cc2)cc1 (centres unmarked) [Compound 13]
Off-targets (1 μM) ([1]; mouse brain SHs): none
Off-targets (10 μM) ([1]; Table 2, mouse brain SHs): FAAH, LYPLA1, LYPLA2

SMILES: O=C(N1CCCCC1c1ccccc1)n1cc(-c2ccc(-c3ccc(CO)cc3)cc2)nn1 (centres unmarked) [Compound 10]
Off-targets (1 μM) ([1]; mouse brain SHs): none
Off-targets (10 μM) ([1]; Table 2, mouse brain SHs): FAAH, LYPLA1, LYPLA2

SMILES: O=C(N1CCCCC1c1ccccc1)n1cc(-c2ccc(-c3cccc(CO)c3)cc2)nn1 (centres unmarked) [Compound 9, (4-(3′-(Hydroxymethyl)-[1,1′-biphenyl]-4-yl)-1H-1,2,3-triazol-1-yl)(2-phenylpiperidin-1-yl)methanone]
fold more potent in vitro compared to compound 1 (endogenous ABHD6): ~10 fold
Off-targets (1 μM) ([1]; mouse brain SHs): none
Off-targets (10 μM) ([1]; Table 2, mouse brain SHs): FAAH, LYPLA1, LYPLA2
potency and selectivity in cells (ABHD6 [6]): < 5 nM
fold more potent in situ compared to compound 1 (ABHD6 [6]): ~5 fold
cross-reactivity against the ∼50 other SHs (ABPP-SILAC) [7]: < 50%
liver ABHD6 inhibition at 1 mg kg^-1 (ABHD6 [8]): near-complete blockade; also recorded: near-complete inactivation
brain ABHD6 inhibition (ABHD6 [9]; i.p., 4 hr): completely inactivated; also recorded: near-complete inactivation
lowest oral dose with cross-reactivity with FAAH in the brain [10]: 10 mg/kg
inhibition of off-target carboxylesterase-1 (CES1) in vivo [11]: inhibited

SMILES: O=C(N1CCCCC1Cc1ccccc1)n1cc(-c2ccc(-c3cccc(CO)c3)cc2)nn1 (centres unmarked) [Compound 4]
Off-targets (10 μM) [1, 12]: none

SMILES: O=C(c1ccc(-c2ccc(-c3cn(C(=O)N4CCCCC4c4ccccc4)nn3)cc2)cc1)N1CCCCC1 (centres unmarked) [Compound 12]
Off-targets (1 μM) ([1]; mouse brain SHs): none
Off-targets (10 μM) ([1]; Table 2, mouse brain SHs): LYPLA1, LYPLA2

SMILES: O=C(c1ccc(-c2ccc(-c3cn(C(=O)N4CCCCC4Cc4ccccc4)nn3)cc2)cc1)N1CCCCC1 (centres unmarked) [Compound 5]
Off-targets (10 μM) [1, 12]: none

Continued, in another order:

concentrations cross-reactive with FAAH in mouse brain proteome [3]: 0.4 to 10 µM
lowest concentration at which the ∼35 kDa target (ABHD6) was detected [4]: 10 nM
SMILES: C#CCOCCCc1ccc(C2CCCCN2C(=O)n2cc(-c3ccc(-c4ccc(OC)cc4)cc3)nn2)cc1 (centres unmarked) [Compound 2]
concentrations with limited cross-reactivity (60 kDa protein, likely FAAH) [5]: 80 to 600 nM

Off-targets (1 μM) ([1]; mouse brain SHs): APEH, LYPLA1, and LYPLA2
Off-targets (10 μM) ([1]; Table 2, mouse brain SHs): FAAH, APEH, LYPLA1, LYPLA2
SMILES: O=C(O)c1cccc(-c2ccc(-c3cn(C(=O)N4CCCCC4c4ccccc4)nn3)cc2)c1 (centres unmarked) [Compound 21]

fold more potent in vitro compared to compound 1 (endogenous ABHD6): ~10 fold
Off-targets (1 μM) ([1]; mouse brain SHs): none
Off-targets (10 μM) ([1]; Table 2, mouse brain SHs): LYPLA1, LYPLA2
fold more potent in situ compared to compound 1 (ABHD6 [6]): ~5 fold
doses giving near-complete blockade of ABHD6 in the liver (i.p.) (ABHD6 [8]): 5 to 10 mg/kg
dose to completely block ABHD6 in the brain (i.p.) (ABHD6 [9]; i.p., 4 hr): ~40 mg/kg
inhibition at 20 mg/kg (ABHD6 [9]; ip, read-out: brain ABHD6 inhibition at 20 mg kg^-1): > 70%
dose producing complete blockade of brain ABHD6 (p.o.) (ABHD6 [9]; p.o., PEG300, 4 hr): 40 mg/kg
cross-reactivity with FAAH in brain in vivo ([10]; i.p., 1-40 mg kg^-1, 4 hr): negligible
SMILES: O=C(c1cccc(-c2ccc(-c3cn(C(=O)N4CCCCC4c4ccccc4)nn3)cc2)c1)N1CCCCC1 (centres unmarked) [Compound 11, (2-Phenylpiperidin-1-yl)(4-(3′-(piperidine-1-carbonyl)-[1,1′-biphenyl]-4-yl)-1H-1,2,3-triazol-1-yl)methanone]
cross-reactivity against the ∼50 other SHs (ABPP-SILAC) [7]: < 50%

fold more potent in vitro compared to compound 1 (endogenous ABHD6): ~10 fold
Off-targets (1 μM) ([1]; mouse brain SHs): none
Off-targets (10 μM) ([1]; Table 2, mouse brain SHs): FAAH, DAGLβ
potency and selectivity in cells (ABHD6 [6]): < 5 nM
fold more potent in situ compared to compound 1 (ABHD6 [6]): ~5 fold
brain ABHD6 inhibition (ABHD6 [9]; i.p., 4 hr): negligible inhibition
lowest oral dose with cross-reactivity with FAAH in the brain [10]: 10 mg/kg
SMILES: O=C(O)c1cccc(-c2ccc(-c3cn(C(=O)N4CCCCC4Cc4ccccc4)nn3)cc2)c1 (centres unmarked) [Compound 20, 4′-(1-(2-Benzylpiperidine-1-carbonyl)-1H-1,2,3-triazol-4-yl)-[1,1′-biphenyl]-3-carboxylic acid]
cross-reactivity against the ∼50 other SHs (ABPP-SILAC) [7]: < 50%
liver ABHD6 inhibition at 1 mg kg^-1 (ABHD6 [8]): near-complete blockade; also recorded: near-complete inactivation

Off-targets (1 μM) ([1]; mouse brain SHs): none
Off-targets (10 μM) ([1]; Table 2, mouse brain SHs): FAAH
SMILES: O=C(O)c1cccc(-c2ccc(-c3cn(C(=O)N4CCCCC4CCc4ccccc4)nn3)cc2)c1 (centres unmarked) [Compound 22]
